pIC50: −log10 of the molar value. Calls of active or inactive are those of the source. The calls are words filed in the database; no cut-off is given here.

The first experiment addresses T1, Angiotensin-converting enzyme (Oryctolagus cuniculus) (UniProt P12822).
T1 sequence (whole entry): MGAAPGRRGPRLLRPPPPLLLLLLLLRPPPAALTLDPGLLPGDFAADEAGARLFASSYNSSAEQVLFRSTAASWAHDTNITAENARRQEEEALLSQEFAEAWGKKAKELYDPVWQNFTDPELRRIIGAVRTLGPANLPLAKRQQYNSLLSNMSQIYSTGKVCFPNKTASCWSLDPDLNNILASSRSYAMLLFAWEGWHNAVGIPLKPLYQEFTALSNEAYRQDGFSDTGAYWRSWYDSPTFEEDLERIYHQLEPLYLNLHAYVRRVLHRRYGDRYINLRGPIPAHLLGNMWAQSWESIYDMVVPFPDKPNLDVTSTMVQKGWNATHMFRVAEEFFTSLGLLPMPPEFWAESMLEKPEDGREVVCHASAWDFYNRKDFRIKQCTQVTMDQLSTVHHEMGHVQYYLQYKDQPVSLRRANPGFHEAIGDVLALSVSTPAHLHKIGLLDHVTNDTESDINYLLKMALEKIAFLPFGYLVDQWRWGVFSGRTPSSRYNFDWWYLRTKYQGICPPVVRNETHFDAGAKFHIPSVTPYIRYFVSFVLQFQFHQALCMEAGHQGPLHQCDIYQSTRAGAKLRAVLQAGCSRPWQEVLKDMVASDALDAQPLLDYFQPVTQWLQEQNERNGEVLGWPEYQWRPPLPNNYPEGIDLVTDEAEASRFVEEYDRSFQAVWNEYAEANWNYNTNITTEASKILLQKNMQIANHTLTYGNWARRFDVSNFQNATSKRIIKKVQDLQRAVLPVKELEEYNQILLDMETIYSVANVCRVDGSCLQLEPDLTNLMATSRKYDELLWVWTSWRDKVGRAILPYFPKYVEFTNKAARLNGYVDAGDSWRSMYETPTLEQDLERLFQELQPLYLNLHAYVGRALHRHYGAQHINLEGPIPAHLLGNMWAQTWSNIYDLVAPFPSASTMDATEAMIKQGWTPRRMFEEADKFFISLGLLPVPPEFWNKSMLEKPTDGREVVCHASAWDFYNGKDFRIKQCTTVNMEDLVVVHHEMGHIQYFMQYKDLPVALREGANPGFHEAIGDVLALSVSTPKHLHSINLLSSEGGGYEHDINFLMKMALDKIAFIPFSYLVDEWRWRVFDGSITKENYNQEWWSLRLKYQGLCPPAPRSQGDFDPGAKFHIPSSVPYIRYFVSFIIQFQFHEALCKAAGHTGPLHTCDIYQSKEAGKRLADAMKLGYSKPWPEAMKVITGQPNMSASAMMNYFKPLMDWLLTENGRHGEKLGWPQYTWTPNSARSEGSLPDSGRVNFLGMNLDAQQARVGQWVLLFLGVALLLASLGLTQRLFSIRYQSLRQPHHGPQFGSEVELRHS
Put plainly: Inhibition of rabbit lung ACE assessed as reduction in hippuryl-histidyl-leucine substrate at 3 uM by colorimetric assay. In outline:
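Rabbit lung homogenised (1 g in 10 mL of 0.05 M sodium borate, pH 8.2, with 0.3 M NaCl and 0.5% Triton X-100, 4 °C) and centrifuged to give the ACE source. Enzyme and test solution preincubated 10 min at 37 °C. The reaction was started with borate/NaCl buffer plus 5 mM HHL stock and run 30 min at 37 °C. Released hippuric acid was reacted with pyridine and benzenesulfonyl chloride, and the yellow product read at 410 nm. Inhibition% = 100 − (T/C)×100.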
As to `CCCCc1nc(Cl)c(/C=C/C(=O)c2cccnc2)n1C`, the inhibition entry is “Active”.

Consider `CCCCc1nc(Cl)c(/C=C/C(=O)c2ccc3oc4ccccc4c3c2)n1C`, for which the inhibition result is “Active”.

As for `CCCCc1nc(Cl)c(/C=C/C(=O)c2ccco2)n1C`, the inhibition entry is “Active”.

As for `CCCCc1nc(Cl)c(/C=C/C(=O)c2ccc(OC)cc2)n1C`, the inhibition entry was “Active”.

Consider `CCCCc1nc(Cl)c(/C=C/C(=O)c2ccc(C)cc2)n1C`, for which the inhibition result was “Active”.

Consider `CCCCc1nc(Cl)c(/C=C/C(=O)c2ccc([N+](=O)[O-])cc2)n1C`, for which the inhibition result was “Active”.

Regarding `CCCCc1nc(Cl)c(/C=C/C(=O)c2cc(OC)c(OC)c(OC)c2)n1C`, the inhibition result is “Active”.

For the compound `CCCCc1nc(Cl)c(/C=C/C(=O)c2ccc3c(c2)c2ccccc2n3C)n1C`, the inhibition result was “Active”.

In the case of `CCCCc1nc(Cl)c(/C=C/C(=O)c2cccc3ccccc23)n1C`, the inhibition entry is “Active”.

For `CCCCc1nc(Cl)c(/C=C/C(=O)c2ccccc2)n1C`, the inhibition result is “Active”.

Regarding `CCCCc1nc(Cl)c(/C=C/C(=O)c2ccc(Cl)s2)n1C`, the inhibition entry is “Active”.

`CCCCc1nc(Cl)c(C2CC(c3cccc4ccccc34)=NN2C(C)=O)n1C` (stereo not given): the inhibition entry was “inactive”.

Turning to `CCCCc1nc(Cl)c(/C=C/C(=O)c2cccc(Br)n2)n1C`, the inhibition entry was “Active”.

As for `CCCCc1nc(Cl)c(/C=C/C(=O)c2ccc(Br)s2)n1C`, the inhibition entry is “Active”.

As to `CCCCc1nc(Cl)c(/C=C/C(=O)c2cccs2)n1C`, the inhibition result is “Active”.

With `CCCCc1nc(Cl)c(/C=C/C(=O)c2ccc3ccccc3c2)n1C`, the inhibition entry is “Active”.

Another experiment concerns the target T2, Angiotensin-converting enzyme (Oryctolagus cuniculus, UniProt P12822).
T2 sequence (P12822 whole entry): T1 sequence (whole entry)
Kind of experiment: (§1) Inhibition of rabbit lung ACE assessed as reduction in hippuryl-histidyl-leucine substrate by colorimetric assay. A digest of the protocol:
(§2)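 ACE came from a rabbit lung homogenate in 0.05 M sodium borate, pH 8.2, 0.3 M NaCl, 0.5% Triton X-100 at 4 °C, centrifuged. Enzyme was preincubated with compound for 10 min at 37 °C, then run for 30 min at 37 °C with 5 mM HHL stock in borate/NaCl buffer. Hippuric acid was derivatised with pyridine and benzenesulfonyl chloride and read at 410 nm. IC50 was taken from % inhibition versus concentration curves; means of three experiments.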
Take `CCCCc1nc(Cl)c(C2CC(c3ccco3)=NN2C(C)=O)n1C` (stereo not given): the pIC50 is 2.63.

For `O=C(/C=C/c1ccc(O)c(O)c1)c1ccc(O)cc1O` [BUTEIN], the pIC50 was 3.14.

Regarding `CCCCc1nc(Cl)c(C2CC(c3ccc([N+](=O)[O-])cc3)=NN2C(C)=O)n1C` (stereo not given), the pIC50 was 2.65.

In the case of `CCCCc1nc(Cl)c(/C=C/C(=O)c2ccc3sc4ccccc4c3c2)n1C`, the negative-log IC50 (pIC50) is 5.57.

As for `CCCCc1nc(Cl)c(C2CC(c3ccc(OC)cc3)=NN2C(C)=O)n1C` (stereo not given), the pIC50 was 2.63.

For the compound `CCCCc1nc(Cl)c(/C=C/C(=O)c2ccc[nH]2)n1C`, the pIC50 was 5.65.

In the case of `CCCCc1nc(Cl)c(C2CC(c3ccc(Cl)s3)=NN2C(C)=O)n1C` (stereo not given), the pIC50 was 2.74.

Take `CCCCc1nc(Cl)c(C2CC(c3ccc4sc5ccccc5c4c3)=NN2C(C)=O)n1C` (stereo not given): the negative-log IC50 (pIC50) was 2.70.

Consider `CCCCc1nc(Cl)c(C2CC(c3cc(OC)c(OC)c(OC)c3)=NN2C(C)=O)n1C` (stereo not given), for which the negative-log IC50 (pIC50) was 2.67.

For the compound `CCCCc1nc(Cl)c(/C=C/C(=O)c2ccc(Cl)s2)n1C`, the pIC50 was 5.44.

Turning to `O=c1cc(-c2ccc(O)cc2)oc2cc(O)cc(O)c12` [APIGENIN], the pIC50 was 3.55.

In another experiment the target is T1, Angiotensin-converting enzyme (Oryctolagus cuniculus). The experiment is described as §1. A digest of the protocol: as §2
As for `CCCCc1nc(Cl)c(/C=C/C(=O)c2ccc3sc4ccccc4c3c2)n1C`, the inhibition entry was “Dose-dependent effect”.

Turning to `CCCCc1nc(Cl)c(/C=C/C(=O)c2ccc[nH]2)n1C`, the inhibition result is “Dose-dependent effect”.

With `CCCCc1nc(Cl)c(/C=C/C(=O)c2ccc(Cl)s2)n1C`, the inhibition result is “Dose-dependent effect”.

The values are drawn from ChEMBL document CHEMBL1811899, “Synthesis and evaluation of novel 2-butyl-4-chloro-1-methylimidazole embedded chalcones and pyrazoles as angiotensin converting enzyme (ACE) inhibitors” (Bioorg Med Chem, 2011).
